# Experimental data taken from ChEMBL document CHEMBL1629579, “Correlating echinocandin MIC and kinetic inhibition of fks1 mutant glucan synthases for Candida albicans: implications for interpretive breakpoints” (Antimicrob Agents Chemother, 2009).
# Numbered stars: 1 amine (or outer) side, 2 acyl side, 3 side chain; on linkers, the order of the positions; unused ones are H or OH. Bridge positions count the residues as written; N and C are the ends. Square brackets hold non-standard residues; d marks the D form. Peptide text beside a SMILES is read from it. * marks the point of attachment. pTerphenylCO(4''-OnC5H11) = CCCCCOc1ccc(-c2ccc(-c3ccc(C(=O)*)cc3)cc2)cc1; Orn(4R-OH,5R-OH) = O=C([C@H](C[C@@H](O)[C@@H](O)N[*:3])N[*:1])[*:2]; hTyr(3S-OH,4S-OH) = N[C@H](C(=O)O)[C@H](O)[C@@H](O)c1ccc(O)cc1; Pro(3S-OH,4S-Me) = C[C@H]1CN[C@H](C(=O)O)[C@H]1O; Hyp = O=C(O)[C@@H]1C[C@@H](O)CN1
# What was measured:
# Candida albicans [1] = assay: Antimicrobial activity against Candida albicans SC5314 by M27-A3 method in presence of 50% human serum; type: functional
# Procedure, shortened: (§1)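 Broth microdilution per CLSI M27-A3 in RPMI 1640, done in triplicate on three separate days. Each strain was tested with and without 50% human serum. C. krusei ATCC 6258 and C. parapsilosis ATCC 22019 served as QC strains. Arithmetic means are reported, and geometric means were used for comparison.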
# Candida albicans [2] = assay: Antimicrobial activity against Candida albicans 36082 by M27-A3 method; type: functional
# Procedure, shortened: (§2)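 Broth microdilution per CLSI M27-A3 in RPMI 1640, with and without 50% human serum, in triplicate. C. krusei ATCC 6258 and C. parapsilosis ATCC 22019 served as quality-control strains. MIC reported as arithmetic mean of three repetitions on separate days.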
# Candida albicans [3] = assay: Antimicrobial activity against Candida albicans 90028 by M27-A3 method; type: functional; procedure, shortened: as §2
# Candida albicans [4] = assay: Antimicrobial activity against Candida albicans 3795 by M27-A3 method; type: functional; procedure, shortened: as §2
# Candida albicans [5] = assay: Antimicrobial activity against Candida albicans 119 harboring FKS1 T1921C mutant gene and FKS1 hotspot1 F641L mutant gene by M27-A3 method; type: functional; procedure, shortened: as §1
# Candida albicans [6] = assay: Antimicrobial activity against Candida albicans 177 harboring FKS1 T1922C mutant gene and FKS1 hotspot1 F641S mutant gene by M27-A3 method in presence of 50% human serum; type: functional; procedure, shortened: as §1
# Candida albicans [7] = assay: Antimicrobial activity against Candida albicans 5415 harboring FKS1 T1933C mutant gene and FKS1 hotspot1 S645P mutant gene by M27-A3 method; type: functional; procedure, shortened: as §1
# Candida albicans [8] = assay: Antimicrobial activity against Candida albicans 89 harboring FKS1 C1934A mutant gene and FKS1 hotspot1 S645Y mutant gene by M27-A3 method; type: functional; procedure, shortened: as §1
# Candida albicans [9] = assay: Antimicrobial activity against Candida albicans 85 harboring FKS1 C1934T mutant gene and FKS1 hotspot1 S645F mutant gene by M27-A3 method; type: functional; procedure, shortened: as §1
# Candida albicans [10] = assay: Antimicrobial activity against Candida albicans 85 harboring FKS1 C1934T mutant gene and FKS1 hotspot1 S645F mutant gene by M27-A3 method in presence of 50% human serum; type: functional; procedure, shortened: as §1
# Candida albicans [11] = assay: Antimicrobial activity against Candida albicans 121 harboring FKS1 G4082A mutant gene and FKS1 hotspot2 R1361H mutant gene by M27-A3 method in presence of 50% human serum; type: functional; procedure, shortened: as §1
# Candida albicans [12] = assay: Antimicrobial activity against Candida albicans 194 harboring FKS1 C1934T/G4082R mutant gene and FKS1 hotspot1 S645F mutant gene and FKS1 hotspot2 R1361R/H mutant gene by M27-A3 method in presence of 50% human serum; type: functional; procedure, shortened: as §1
# Candida albicans [13] = assay: Antimicrobial activity against Candida albicans 90 harboring FKS1 G4082R mutant gene and FKS1 hotspot2 R1361R/H mutant gene by M27-A3 method in presence of 50% human serum; type: functional; procedure, shortened: as §1
# Candida albicans [14] = assay: Antimicrobial activity against Candida albicans A15 harboring FKS1 T1933Y mutant gene and FKS1 hotspot1 S645S/P mutant gene by M27-A3 method; type: functional; procedure, shortened: as §1
# [15] = Inhibition of Candida albicans 90028 1,3-beta-D-glucan synthase subunit FKS1p
# Procedure, shortened: (§3)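 Enzyme is product-entrapped 1,3-β-D-glucan synthase, enriched from membranes of each strain grown at 37°C with shaking in YPD broth to early stationary phase. Filtration polymerization assay uses [3H]UDPG, started by adding enzyme and run 60 min at 25°C. Echinocandins are added as serial dilutions, with 1% DMSO controls for anidulafungin. IC50 is from a variable-slope sigmoidal fit; values are triplicate arithmetic means.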
# [16] = Inhibition of Candida albicans 3795 1,3-beta-D-glucan synthase subunit FKS1p; procedure, shortened: as §3
# [17] = Inhibition of Candida albicans 119 1,3-beta-D-glucan synthase subunit FKS1p T1921C mutant
# Procedure, shortened: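 Product-entrapped glucan synthase from YPD-grown cells (37°C, early stationary phase) in a filtration polymerization assay with [3H]UDPG. Echinocandin serial dilutions were added, with 1% DMSO in controls for anidulafungin. Reactions were started with enzyme, run 60 min at 25°C and stopped on ice. IC50 came from a variable-slope sigmoidal fit, in triplicate.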
# [18] = Inhibition of Candida albicans 2762 1,3-beta-D-glucan synthase subunit FKS1p T1922C mutant; procedure, shortened: as §3
# [19] = Inhibition of Candida albicans 205 1,3-beta-D-glucan synthase subunit FKS1p T1933C mutant; procedure, shortened: as §3
# [20] = Inhibition of Candida albicans 89 1,3-beta-D-glucan synthase subunit FKS1p C1934A mutant; procedure, shortened: as §3
# [21] = Inhibition of Candida albicans 122 1,3-beta-D-glucan synthase subunit FKS1p C1946A mutant; procedure, shortened: as §3
# [22] = Inhibition of Candida albicans 194 1,3-beta-D-glucan synthase subunit FKS1p C1934T/G4082R mutant; procedure, shortened: as §3
# [23] = Inhibition of Candida albicans 90 1,3-beta-D-glucan synthase subunit FKS1p G4082R mutant; procedure, shortened: as §3
# [24] = Inhibition of Candida albicans A15-10 1,3-beta-D-glucan synthase subunit FKS1p T1933C mutant; procedure, shortened: as §3
# Candida albicans [25] = assay: Activity at Candida albicans 36082 1,3-beta-D-glucan synthase subunit FKS1p
# Procedure, shortened: (§4)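 Glucan synthase from cells grown at 37°C with vigorous shaking to early stationary phase in YPD. Membrane enzyme enriched by product entrapment. Serial echinocandin dilutions; ANF controls held 1% DMSO. Reaction started by adding enzyme, run 60 min at 25°C in a filtration polymerization assay, stopped on ice. IC50 from a variable-slope sigmoidal fit; means of three repetitions on separate days.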
# Candida albicans [26] = assay: Activity at Candida albicans 1002 1,3-beta-D-glucan synthase subunit FKS1p; procedure, shortened: as §4
# Candida albicans [27] = assay: Activity at Candida albicans 3107 1,3-beta-D-glucan synthase subunit FKS1p; procedure, shortened: as §4
# Candida albicans [28] = assay: Activity at Candida albicans 5415 1,3-beta-D-glucan synthase subunit FKS1p T1933C mutant
# Procedure, shortened: (§5)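 Product-entrapped 1,3-β-D-glucan synthase from cells grown in YPD at 37°C to early stationary phase. Wells held 50 mM HEPES pH 7.5, 10% glycerol, 1.5 mg/ml BSA, 25 mM KF, 1 mM EDTA, 25 μM GTP-γ-S, 1 μg enzyme and [3H]UDPG (0.015–2 mM). Reactions ran 60 min at 25°C. Vmax and Km came from Lineweaver-Burke plots, in triplicate.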
# Candida albicans [29] = assay: Activity at Candida albicans 89 1,3-beta-D-glucan synthase subunit FKS1p C1934A mutant; procedure, shortened: as §5
# Candida albicans [30] = assay: Activity at Candida albicans 194 1,3-beta-D-glucan synthase subunit FKS1p C1934T/G4082R mutant; procedure, shortened: as §5
# Candida albicans [31] = assay: Activity at Candida albicans 90 1,3-beta-D-glucan synthase subunit FKS1p G4082R mutant; procedure, shortened: as §5
structure (smiles),measurement,setting,value
"CCCCCOc1ccc(-c2ccc(-c3ccc(C(=O)N[C@H]4C[C@@H](O)[C@@H](O)NC(=O)[C@@H]5[C@@H](O)[C@@H](C)CN5C(=O)[C@H]([C@@H](C)O)NC(=O)[C@H]([C@H](O)[C@@H](O)c5ccc(O)cc5)NC(=O)[C@@H]5C[C@@H](O)CN5C(=O)[C@H]([C@@H](C)O)NC4=O)cc3)cc2)cc1 [ANIDULAFUNGIN] ({pTerphenylCO(4''-OnC5H11)}-[Orn(4R-OH,5R-OH)]T[Hyp][hTyr(3S-OH,4S-OH)]T[Pro(3S-OH,4S-Me)]; lactam 1-C)",MIC,Candida albicans [1],0.5 µg/mL
same,MIC,Candida albicans [2],0.03 µg/mL
same,MIC,Candida albicans [3],0.03 µg/mL
same,MIC,Candida albicans [4],0.06 µg/mL
same,MIC,Candida albicans [5],0.16 µg/mL
same,MIC,Candida albicans [6],4 µg/mL
same,MIC,Candida albicans [7],2 µg/mL
same,MIC,Candida albicans [8],2 µg/mL
same,MIC,Candida albicans [9],2 µg/mL
same,MIC,Candida albicans [10],8 µg/mL
same,MIC,Candida albicans [11],8 µg/mL
same,MIC,Candida albicans [12],8 µg/mL
same,MIC,Candida albicans [13],4 µg/mL
same,MIC,Candida albicans [14],0.5 µg/mL
same,IC50,[15],0.00183 µg/mL
same,Ki,[15],0.00063 µg/mL
same,IC50,[16],0.00676 µg/mL
same,Ki,[16],0.0167 µg/mL
same,IC50,[17],0.0113 µg/mL
same,Ki,[17],0.00677 µg/mL
same,IC50,[18],1.085 µg/mL
same,Ki,[18],4.48127 µg/mL
same,IC50,[19],0.989 µg/mL
same,Ki,[19],3.2231 µg/mL
same,IC50,[20],2.739 µg/mL
same,Ki,[20],1.16337 µg/mL
same,IC50,[21],0.491 µg/mL
same,Ki,[21],0.64607 µg/mL
same,IC50,[22],0.782 µg/mL
same,Ki,[22],0.29924 µg/mL
same,IC50,[23],0.0406 µg/mL
same,Ki,[23],0.0485 µg/mL
same,IC50,[24],0.901 µg/mL
same,Ki,[24],2.5637 µg/mL
same,Km,Candida albicans [25],89 µM
same,Vmax,Candida albicans [25],5.87 nmol/min
same,Km,Candida albicans [26],122 µM
same,Vmax,Candida albicans [26],5.8 nmol/min
same,Km,Candida albicans [27],102 µM
same,Vmax,Candida albicans [27],6.04 nmol/min
same,Km,Candida albicans [28],98 µM
same,Vmax,Candida albicans [28],3.12 nmol/min
same,Km,Candida albicans [29],61 µM
same,Vmax,Candida albicans [29],2.51 nmol/min
same,Km,Candida albicans [30],61 µM
same,Vmax,Candida albicans [30],5.81 nmol/min
same,Km,Candida albicans [31],31 µM
same,Vmax,Candida albicans [31],2.36 nmol/min
